The values below come from ChEMBL document CHEMBL1687813 (Antimicrob Agents Chemother, 2010).

Assay [1] addresses T1, Nicotinamidase/pyrazinamidase (Mycolicibacterium smegmatis) (UniProt Q9ZHK8).
T1 sequence (whole entry): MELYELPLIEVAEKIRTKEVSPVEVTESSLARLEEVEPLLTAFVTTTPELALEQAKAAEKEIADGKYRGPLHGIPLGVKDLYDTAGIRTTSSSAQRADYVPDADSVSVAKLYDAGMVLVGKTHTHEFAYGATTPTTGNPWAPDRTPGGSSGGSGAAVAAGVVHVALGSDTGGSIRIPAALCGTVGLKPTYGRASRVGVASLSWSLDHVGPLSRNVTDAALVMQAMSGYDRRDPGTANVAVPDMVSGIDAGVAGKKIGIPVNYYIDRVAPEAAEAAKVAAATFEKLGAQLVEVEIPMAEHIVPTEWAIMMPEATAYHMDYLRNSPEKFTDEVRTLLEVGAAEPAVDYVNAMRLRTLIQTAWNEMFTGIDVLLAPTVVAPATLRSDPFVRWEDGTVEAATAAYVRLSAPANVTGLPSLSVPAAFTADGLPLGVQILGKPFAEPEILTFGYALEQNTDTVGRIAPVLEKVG
Nature of the assay: Activity of PzaA in Mycobacterium smegmatis mc27031 assessed as compound turnover per ml of microbial cells after 30 mins by […] analysis. The essentials: (§1)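 Whole-cell colorimetric amidase assay: log-phase cells were pelleted and resuspended in sterile water with 0.05% tyloxapol. Substrate (PZA or 5-Cl PZA) was added to 2 mM at 37°C with shaking and sampled at intervals. Clarified aliquots received ferrous ammonium sulfate (20 mM final), stood 30 min at 4°C, were re-spun, and were read at OD468. Extinction coefficients were 0.68 (PA) and 0.47 (5-Cl PA) per mM. Activity is nmol/min per ml of cells (OD600).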

The test system of assay [2] is Mycolicibacterium smegmatis. Nature of the assay: Inhibition of Fatty acid synthase type 1 in Mycobacterium smegmatis mc27031 at 1500 ug/ml after 2 hrs by HPLC.
Assay [3] relates to Mycolicibacterium smegmatis. The assay is described as follows: Antimicrobial activity against Mycobacterium smegmatis mc27035 harboring deltaMSMEG_1090 from Mycobacterium smegmatis mc2155 after 48 hrs by broth microdilution method. The format is functional. Conditions: mc27035, 48 h. The procedure, abridged: (§2)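 Broth MIC: exponentially growing cells were diluted to 10^6 CFU/ml in supplemented 7H9 across a range of PZA or 5-Cl PZA concentrations. Medium was adjusted to pH 5.2 where indicated. Cultures were incubated 2 days at 37°C. The MIC is the lowest concentration preventing visible growth. Plasmid-borne amidases were induced with 50 ng/ml anhydrotetracycline.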
Background: Broth dilution looks for growth in wells or tubes with falling amounts of substance.

Assay [4] concerns Mycolicibacterium smegmatis. The assay is described as follows: Antimicrobial activity against 5-Cl PZA-resistant Mycobacterium smegmatis mc22612after 48 hrs by broth microdilution method. The assay is classed as functional. As to conditions: mc22612, 48 h.
Assay [5] deals with T1, Nicotinamidase/pyrazinamidase (Mycolicibacterium smegmatis). The assay is described as follows: Activity of PzaA in Mycobacterium smegmatis mc27038 assessed as compound turnover per ml of microbial cells after 30 mins by […] analysis. The procedure, abridged: as §1
Assay [6] concerns Mycolicibacterium smegmatis. Nature of the assay: Antimicrobial activity against Mycobacterium smegmatis mc2155 after 48 hrs by broth microdilution method. As to conditions: mc2155, 48 h. The format is functional.
In assay [7] the test system is Mycolicibacterium smegmatis. The assay is described as follows: Antimicrobial activity against Mycobacterium smegmatis mc27034 harboring deltaMSMEG_1090 from Mycobacterium smegmatis mc27031 after 48 hrs by broth microdilution method. The format is functional. As to conditions: mc27034, 48 h. The procedure, abridged: as §2
Assay [8] deals with Mycobacterium tuberculosis. Nature of the assay: Antimicrobial activity against Mycobacterium tuberculosis H37Ra after 11 days by broth microdilution method at pH 6. The format is functional. Conditions: 264 h. The procedure, abridged:
(§3)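 Tubercle bacilli were diluted to 10^6 CFU/ml in supplemented 7H9 containing graded PZA or 5-Cl PZA, at pH 6.0 or neutral pH 6.8. Cultures were incubated 11 days at 37°C. The MIC is the lowest concentration blocking visible growth. Integrated amidase constructs were induced with 50 ng/ml anhydrotetracycline.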

Assay [9] has as its target T1, Nicotinamidase/pyrazinamidase (Mycolicibacterium smegmatis). Nature of the assay: Activity of PzaA in Mycobacterium smegmatis mc27036 assessed as compound turnover per ml of microbial cells after 30 mins by […] analysis. The procedure, abridged: as §1
In assay [10] the test system is Mycolicibacterium smegmatis. Nature of the assay: Antimicrobial activity against Mycobacterium smegmatis mc27032 harboring deltaMSMEG_1088 from Mycobacterium smegmatis mc2155 after 48 hrs by broth microdilution method. Conditions: mc27032, 48 h. The assay is classed as functional. The essentials: as §2
For assay [11], the target named is T1, Nicotinamidase/pyrazinamidase (Mycolicibacterium smegmatis). The assay is described as follows: Activity of PzaA in Mycobacterium smegmatis mc27032 assessed as compound turnover per ml of microbial cells after 30 mins by […] analysis. The procedure, abridged: as §1
The subject of assay [12] is Mycolicibacterium smegmatis. The assay is described as follows: Antimicrobial activity against Mycobacterium smegmatis mc27036 harboring deltaMSMEG_1090 from Mycobacterium smegmatis mc22612 after 48 hrs by broth microdilution method. The format is functional. As to conditions: mc27036, 48 h. The essentials:
as §2

For assay [13], the system named is Mycolicibacterium smegmatis. The assay is described as follows: Antimicrobial activity against Mycobacterium smegmatis mc27031 harboring MSMEG_1088::magellan4 after 48 hrs by broth microdilution method. The assay is classed as functional. Conditions: mc27031, 48 h. The procedure, abridged:
as §2

Assay [14] concerns the target T1, Nicotinamidase/pyrazinamidase (Mycolicibacterium smegmatis). The assay is described as follows: Activity of PzaA in Mycobacterium smegmatis mc27035 assessed as compound turnover per ml of microbial cells after 30 mins by […] analysis. The essentials: as §1
The target is the same in assay [15]. The assay is described as follows: Activity of PzaA in Mycobacterium smegmatis mc27034 assessed as compound turnover per ml of microbial cells after 30 mins by […] analysis. The essentials: as §1
In assay [16] the test system is Mycolicibacterium smegmatis. The assay is described as follows: Antimicrobial activity against 5-Cl-PZA-resistant Mycobacterium smegmatis mc27037 after 48 hrs by broth microdilution method. The format is functional. Conditions: mc27037, 48 h. The procedure, abridged: as §2
Assay [17] addresses T1, Nicotinamidase/pyrazinamidase (Mycolicibacterium smegmatis). The assay is described as follows: Activity of PzaA in Mycobacterium smegmatis mc27037 assessed as compound turnover per ml of microbial cells after 30 mins by […] analysis. The procedure, abridged: as §1
The subject of assay [18] is Mycolicibacterium smegmatis. Nature of the assay: Antimicrobial activity against Mycobacterium smegmatis mc27038 harboring attBL5::Ptc::pzaAMsmeg from Mycobacterium smegmatis mc2155 after 48 hrs by broth microdilution method. The format is functional. As to conditions: mc27038, 48 h. The procedure, abridged:
as §2

Assay [19] concerns Mycobacterium tuberculosis. The assay is described as follows: Antimicrobial activity against Mycobacterium tuberculosis H37Ra after 11 days by broth microdilution method at pH 6.8. The assay is classed as functional. Conditions: 264 h. The procedure, abridged: as §3
Assay [20] deals with T1, Nicotinamidase/pyrazinamidase (Mycolicibacterium smegmatis). Nature of the assay: Activity of PzaA in Mycobacterium smegmatis mc2155 assessed as compound turnover per ml of microbial cells after 30 mins by […] analysis.
Assay [21] has as its system Mycolicibacterium smegmatis. The assay is described as follows: Inhibition of Fatty acid synthase type 1 in Mycobacterium smegmatis mc2155 at 250 ug/ml after 2 hrs by HPLC.
The target of assay [22] is T2, PYRAZINAMIDASE/NICOTINAMIDAS PNCA (PZase) (Mycobacterium tuberculosis) (UniProt Q50575).
T2 sequence (whole entry): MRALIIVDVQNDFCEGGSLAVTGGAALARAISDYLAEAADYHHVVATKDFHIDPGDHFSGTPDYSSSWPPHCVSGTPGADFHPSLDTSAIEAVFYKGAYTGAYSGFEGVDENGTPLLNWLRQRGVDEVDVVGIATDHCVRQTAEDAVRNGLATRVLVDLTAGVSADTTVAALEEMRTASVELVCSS
Nature of the assay: Activity of PncA in Mycobacterium tuberculosis H37Ra assessed as compound turnover per ml of microbial cells after 30 mins by […] analysis. The essentials: as §1

In assay [23] the target is T1, Nicotinamidase/pyrazinamidase (Mycolicibacterium smegmatis). The assay is described as follows: Activity of PzaA in Mycobacterium smegmatis mc22612 assessed as compound turnover per ml of microbial cells after 30 mins by […] analysis.
The test system of assay [24] is Mycolicibacterium smegmatis. Nature of the assay: Inhibition of Fatty acid synthase type 1 in Mycobacterium smegmatis mc27031 at 2.5 mg/ml after 2 hrs by HPLC. The procedure, abridged:
(§4)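 FAS I activity: mid-log cells (OD600 0.5) were resuspended to OD600 0.2 in 7H9 with 0.2% dextrose and 0.05% tyloxapol, pH 5.1, plus 2.5 mg/ml PZA, for 2 h at 37°C. They were pulsed with [1-14C]acetate (1 μCi/ml) for a further 2 h. Lipids were extracted, saponified, and derivatized to p-bromophenacyl esters. 14C-palmitate was quantified by reverse-phase HPLC.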

For assay [25], the system named is Mycolicibacterium smegmatis. Nature of the assay: Inhibition of Fatty acid synthase type 1 in Mycobacterium smegmatis mc2155 at 2.5 mg/ml after 2 hrs by HPLC. The essentials:
as §4

The term MIC denotes the lowest concentration found to suppress growth.

Values after ≈ are worked out from the molar mass of the structure shown. Active and inactive are the calls of the source. The rule behind the calls is not given here.

Regarding `NC(=O)c1cnc(Cl)cn1`, the Activity in assay [1] was found to be 100 nmol/min; in assay [5] it was 34 nmol/min; in assay [9], 1.2 nmol/min; in [11], 65 nmol/min; in assay [14] it was 0.95 nmol/min; in [15], 1.2 nmol/min. For the same compound, the Activity stood at 100 nmol/min in assay [17], 0.85 nmol/min in assay [20], 0.15 nmol/min in assay [22] and 32 nmol/min in assay [23]. Also, the result in assay [2] and in assay [21] was Active. In addition, the minimum inhibitory concentration (MIC) is 25 µg/mL (≈ 159 µM) in [3]; 125 µg/mL (≈ 793 µM) in assay [4]; 25 µg/mL (≈ 159 µM) in [6]; 25 µg/mL (≈ 159 µM) in assay [7]; 25 µg/mL (≈ 159 µM) in assay [8]; 125 µg/mL (≈ 793 µM) in assay [10]. Besides, the MIC was 25 µg/mL (≈ 159 µM) in [12]; 125 µg/mL (≈ 793 µM) in assay [13]; 125 µg/mL (≈ 793 µM) in assay [16]; 125 µg/mL (≈ 793 µM) in assay [18]; 200 µg/mL (≈ 1270 µM) in assay [19].
Turning to `NC(=O)c1cnccn1` [PYRAZINAMIDE], the Activity in [1] stood at 100 nmol/min; in assay [5], 34 nmol/min; in assay [9] it was 1.2 nmol/min; in assay [11], 65 nmol/min; in assay [14] it was 0.95 nmol/min; in assay [15] it was 1.2 nmol/min. Moreover, the Activity turned out to be 100 nmol/min in [17], 0.85 nmol/min in assay [20], 0.23 nmol/min in assay [22] and 32 nmol/min in assay [23]. In addition, the MIC is over 4000 µg/mL in assay [3]; over 4000 µg/mL in assay [4]; over 4000 µg/mL in assay [6]; over 4000 µg/mL in [7]; over 1000 µg/mL in [8]; 150 µg/mL (≈ 1220 µM) in [10]. Also, the MIC is over 4000 µg/mL in assay [12]; 150 µg/mL (≈ 1220 µM) in assay [13]; 150 µg/mL (≈ 1220 µM) in assay [16]; over 4000 µg/mL in [18]; 62.5 µg/mL (≈ 508 µM) in assay [19]. Besides, the inhibition result in [24] was “inactive”. In [25], the inhibition entry was “Active”.
